# Measured values taken from ChEMBL document CHEMBL4043093, “2-Oxo-3, 4-dihydropyrimido[4, 5-d]pyrimidinyl derivatives as new irreversible pan fibroblast growth factor receptor (FGFR) inhibitors” (Eur J Med Chem, 2017).
# Key:
# [1] = molecular target: Maternal embryonic leucine zipper kinase (Homo sapiens) (UniProt Q14680); assay: Inhibition of wild-type human full length MELK (M1 to V651 residues) expressed in Escherichia coli BL21 assessed as residual activity at 1000 nM after 30 mins by Kinomescan method relative to control
# Procedure, shortened: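 Single-concentration screen at 1 µM across a 456-kinase KINOMEscan panel. The read-out is Percent Control for each kinase.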
# [2] = molecular target: Serine/threonine-protein kinase pim-1 (Homo sapiens) (UniProt P11309); assay: Inhibition of wild-type human partial length PIM1 (A15 to K313 residues) expressed in Escherichia coli BL21 assessed as residual activity at 1000 nM after 30 mins by Kinomescan method relative to control
# [3] = molecular target: Non-receptor tyrosine-protein kinase TNK1 (Homo sapiens) (UniProt Q13470); assay: Inhibition of wild-type human full length TNK1 (M1 to P661 residues) expressed in Escherichia coli BL21 assessed as residual activity at 1000 nM after 30 mins by Kinomescan method relative to control
# [4] = molecular target: Ephrin type-B receptor 1 (Homo sapiens) (UniProt P54762); assay: Inhibition of wild-type human partial length EPHB1 (P589 to T911 residues) expressed in Escherichia coli BL21 assessed as residual activity at 1000 nM after 30 mins by Kinomescan method relative to control
# [5] = molecular target: Serine/threonine-protein kinase WNK1 (Homo sapiens) (UniProt Q9H4A3); assay: Inhibition of wild-type human partial length WNK1 (Q194 to A490 residues) expressed in HEK293 cells assessed as residual activity at 1000 nM after 30 mins by Kinomescan method relative to control; format: cell-based
# [6] = molecular target: Mitogen-activated protein kinase kinase kinase kinase 2 (Homo sapiens) (UniProt Q12851); assay: Inhibition of wild-type human partial length MAP4K2 (M1 to G318 residues) expressed in HEK293 cells assessed as residual activity at 1000 nM after 30 mins by Kinomescan method relative to control; format: cell-based
# [7] = test system: Hepatocyte growth factor receptor (Homo sapiens), P08581 [Y1235D]; assay: Inhibition of human partial length MET Y1235D mutant (D1010 to S1367 residues) expressed in Escherichia coli BL21 assessed as residual activity at 1000 nM after 30 mins by Kinomescan method relative to control
# Procedure, shortened: (§1)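 KINOMEscan binding panel of 456 kinases, with the test compound at a single concentration of 1 µM. Read-out is Percent Control.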
# [8] = molecular target: Myosin light chain kinase 2, skeletal/cardiac muscle (Homo sapiens) (UniProt Q9H1R3); assay: Inhibition of wild-type human partial length MYLK2 (D258 to K570 residues) expressed in Escherichia coli BL21 assessed as residual activity at 1000 nM after 30 mins by Kinomescan method relative to control
# [9] = test system: eIF-2-alpha kinase GCN2 (Homo sapiens), Q9P2K8 [S808G]; assay: Inhibition of wild-type human partial length GCN2 kinase domain 2 (R585 to T1018 residues) S808G mutant expressed in Escherichia coli BL21 assessed as residual activity at 1000 nM after 30 mins by Kinomescan method relative to control
# [10] = molecular target: Aurora kinase C (Homo sapiens) (UniProt Q9UQB9); assay: Inhibition of wild-type human full length AURKC (M1 to S275 residues) expressed in Escherichia coli BL21 assessed as residual activity at 1000 nM after 30 mins by Kinomescan method relative to control
# Procedure, shortened: (§2)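 Single-point screen at a fixed 1 µM, run within a 456-kinase DiscoveRx KINOMEscan panel. Each kinase's read-out is Percent Control, i.e. signal relative to a control without compound. Hits were scored by a Percent Control < 35 cut-off, and an S(35) selectivity score was calculated across the non-mutant kinases.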
# [11] = molecular target: Proto-oncogene tyrosine-protein kinase Src (Homo sapiens) (UniProt P12931); assay: Inhibition of wild-type human partial length SRC (L240 to L536 residues) expressed in Escherichia coli BL21 assessed as residual activity at 1000 nM after 30 mins by Kinomescan method relative to control
# [12] = molecular target: Mitogen-activated protein kinase 13 (Homo sapiens) (UniProt O15264); assay: Inhibition of wild-type human full length p38-delta (M1 to L365 residues) expressed in Escherichia coli BL21 assessed as residual activity at 1000 nM after 30 mins by Kinomescan method relative to control
# [13] = molecular target: Vascular endothelial growth factor receptor 3 (Homo sapiens) (UniProt P35916); assay: Inhibition of wild-type human partial length FLT4 (E821 to E1196 residues) expressed in Escherichia coli BL21 assessed as residual activity at 1000 nM after 30 mins by Kinomescan method relative to control
# [14] = molecular target: SRSF protein kinase 2 (Homo sapiens) (UniProt P78362); assay: Inhibition of wild-type human full length SRPK2 (M1 to S686 residues) expressed in Escherichia coli BL21 assessed as residual activity at 1000 nM after 30 mins by Kinomescan method relative to control
# [15] = molecular target: Serine/threonine-protein kinase 33 (Homo sapiens) (UniProt Q9BYT3); assay: Inhibition of wild-type human full length STK33 (M1 to L514 residues) expressed in Escherichia coli BL21 assessed as residual activity at 1000 nM after 30 mins by Kinomescan method relative to control
# [16] = molecular target: Ribosomal protein S6 kinase alpha-1 (Homo sapiens) (UniProt Q15418); assay: Inhibition of wild-type human partial length C-terminal RSK1 kinase domain 2 (P360 to L681 residues) expressed in Escherichia coli BL21 assessed as residual activity at 1000 nM after 30 mins by Kinomescan method relative to control
# [17] = molecular target: Mitogen-activated protein kinase kinase kinase 19 (Homo sapiens) (UniProt Q56UN5); assay: Inhibition of wild-type human partial length YSK4 (T1019 to H1328 residues) expressed in HEK293 cells assessed as residual activity at 1000 nM after 30 mins by Kinomescan method relative to control; format: cell-based
# [18] = molecular target: Serine/threonine-protein kinase ULK1 (Homo sapiens) (UniProt O75385); assay: Inhibition of wild-type human partial length ULK1 (M1 to T309 residues) expressed in HEK293 cells assessed as residual activity at 1000 nM after 30 mins by Kinomescan method relative to control; format: cell-based
# [19] = test system: Phosphatidylinositol 4,5-bisphosphate 3-kinase catalytic subunit alpha isoform (Homo sapiens), P42336 [H1047L]; assay: Inhibition of human partial length PIK3CA H1047L mutant (R108 to N1068 residues) expressed in HEK293 cells assessed as residual activity at 1000 nM after 30 mins by Kinomescan method relative to control; format: cell-based; procedure, shortened: as §1
# [20] = test system: Tyrosine-protein kinase ABL1 (Homo sapiens), P00519 [E255K]; assay: Inhibition of human phosphorylated ABL1 E255K mutant (S229 to K512 residues) expressed in HEK293 cells assessed as residual activity at 1000 nM after 30 mins by Kinomescan method relative to control; format: cell-based; procedure, shortened: as §2
# [21] = molecular target: Tyrosine-protein kinase ABL1 (Homo sapiens) (UniProt P00519); assay: Inhibition of wild-type human non-phosphorylated ABL1 (S229 to K512 residues) expressed in HEK293 cells assessed as residual activity at 1000 nM after 30 mins by Kinomescan method relative to control; format: cell-based
smiles,measurement,setting,value
COc1cc(OC)c(Cl)c(N2Cc3cnc(Nc4ccc(F)cc4)nc3N(C3CCN(C(=O)/C=C/CN(C)C)CC3)C2=O)c1Cl,Activity,[1],100%
same,Activity,[2],97%
same,Activity,[3],93%
same,Activity,[4],100%
same,Activity,[5],59%
same,Activity,[6],100%
same,Activity,[7],100%
same,Activity,[8],82%
same,Activity,[9],46%
same,Activity,[10],100%
same,Activity,[11],11%
same,Activity,[12],90%
same,Activity,[13],2.7%
same,Activity,[14],91%
same,Activity,[15],100%
same,Activity,[16],94%
same,Activity,[17],93%
same,Activity,[18],89%
same,Activity,[19],100%
same,Activity,[20],48%
same,Activity,[21],32%
